# From PubChem BioAssay
# MrgX1 antagonist: antagonists of human MrgX1 receptor, primary screen, HEK293 cells, Fluo-4 calcium flux; Mas-related G-protein coupled receptor member X1 (Homo sapiens), Q96LB2; 1.3% of 310,000 active; AID 588676, 2011; BAM8-22 antagonism; hits give low values; B-score at 10 µM;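 active = calcium-response B-score plate-corrected more than 3 library SD below zero, starting fluorescence within 5 deviations, no agonist response on first addition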;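 note: peak minus trough fluorescence over baseline after final BAM8-22 challenge near maximal dose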
# Target sequence (Q96LB2 whole entry, looked up): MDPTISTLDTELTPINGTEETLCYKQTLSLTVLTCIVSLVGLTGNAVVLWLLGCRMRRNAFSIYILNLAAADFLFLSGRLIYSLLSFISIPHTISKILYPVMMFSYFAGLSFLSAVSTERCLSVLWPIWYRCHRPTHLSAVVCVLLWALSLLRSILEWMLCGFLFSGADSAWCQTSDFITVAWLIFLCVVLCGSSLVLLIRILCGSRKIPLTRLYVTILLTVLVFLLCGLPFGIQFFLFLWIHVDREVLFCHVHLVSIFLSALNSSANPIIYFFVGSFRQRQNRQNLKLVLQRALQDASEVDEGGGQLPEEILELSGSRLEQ
# RGS4 inh: RGS4 inhibitors, primary screen, cell-based, HEK293 M3R inducible RGS4, calcium flux; Fluo-4 calcium flux; hits give high values; triggered by carbachol at its EC20; B-score at 10 µM; 0.45% of 310,000 active;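 active = B-score, a plate-corrected calcium signal, over three deviations above library mean, with baseline fluorescence within five deviations of library mean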;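 note: RGS4 expression induced by doxycycline in cells with stable M3 receptor; B-score is computed from the integrated fluorescence ratio over baseline after carbachol; higher B-score means a larger calcium signal and so more RGS4 inhibition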
# Target sequence (P49798 whole entry, looked up): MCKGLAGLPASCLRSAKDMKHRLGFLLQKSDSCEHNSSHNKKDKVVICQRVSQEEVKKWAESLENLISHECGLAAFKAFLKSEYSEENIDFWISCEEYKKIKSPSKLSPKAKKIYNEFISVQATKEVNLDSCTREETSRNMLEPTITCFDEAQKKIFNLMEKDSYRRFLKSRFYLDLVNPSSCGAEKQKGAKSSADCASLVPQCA
# MrgX1 allo act: positive allosteric modulators of MrgX1, primary screen, HEK293 cells, Fluo-4 calcium flux | B-score at 10 µM | 0.63% of 310,000 active | FDSS; hits give high values | AID 588675, 2011;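 active = plate-corrected calcium response at least 3 library SD above typical, normal starting fluorescence, not activating the receptor alone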;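 note: compound read alongside a low EC10 to EC30 dose of BAM8-22 agonist; peak minus trough fluorescence over baseline measured at the second addition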
# RGS4 act: RGS4 potentiators or activators, primary screen, cell-based, HEK293 M3R inducible RGS4, calcium flux | carbachol calcium flux Fluo4; hits give low values | B-score at 10 µM | 0.92% of 310,000 active | AID 463111, 2010;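 active = B-score of the integrated calcium signal more than 4 SD below the library mean, with starting fluorescence not abnormally high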;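 note: negative B-score means reduced calcium response which marks RGS4 activation or potentiation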
#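 Test system: HEK293 cells with stable M3R and inducible RGS4; also added: carbachol at ECmax as muscarinic agonist stimulus; schedule: dye loading 30 min 37 °C, buffer rest 30 min RT; technique: kinetic calcium fluorescence imaging with Fluo4-AM dye, 2 µM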
# MrgX1 ag: agonists of human MrgX1 receptor, primary screen, HEK293 cells, Fluo-4 calcium flux; Fluo-4 calcium fluorescence, agonist mode; hits give high values; B-score at 10 µM; 0.44% of 310,000 active; AID 588627, 2011;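 active = calcium response B-score plate-corrected fluorescence ratio at least 3 library SD, with starting fluorescence B-score inside 5 SD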
#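 Test system: HEK293 cells stably expressing human MrgX1 receptor; Input: fifteen thousand cells per well; Dosing: compound delivered in addition one of three; Schedule: overnight seeding, then 1 h dark dye loading; Technique: Fluo-4 NW calcium fluorescence; Measure: B-scored fluorescence response ratio; Controls: positive and negative controls per plate.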
# A number is an active result; 0 = inactive; - = no result given. Sampled rows, rich in hits. Any-hit rate of the full collection: about 3.5%.
SMILES,MrgX1 antagonist,RGS4 inh,MrgX1 allo act,RGS4 act,MrgX1 ag
O=C1OC(c2ccc(F)cc2)=C/C1=C\c1ccc([N+](=O)[O-])o1,-7.8,0,0,0,0
CC(C)C(C(=O)O)N1CCS(=O)(=O)CC1 (stereo not given),0,0,0,0,0
Cn1c(=O)c([N+](=O)[O-])c(NCC(O)c2ccccc2)c2ccccc21 (stereo not given),-5.65,0,0,0,0
Cc1c(CCCC(=O)O)sc(N)c1C(=O)c1cccc(C(F)(F)F)c1,0,0,0,0,0
COc1ccccc1CNC(=O)c1cc(S(=O)(=O)N2CCCCC2)c[nH]1,0,0,0,0,0
Cc1cc(/C=N\NC(=O)CC(=O)NC2CCCCC2)c(C)n1-c1cccc(Cl)c1Cl,-6.31,0,0,0,0
COc1ccc(C2C(C#N)=C(N)SC(N)=C2C#N)cc1OC,-4.6,0,0,0,0
CC(C)n1nc(C(=O)Nc2nc3ccccc3[nH]2)c2ccccc2c1=O,0,0,0,-9.5,0
O=S(=O)(c1ccc(Cl)nc1)N1CCCCC1,0,0,0,0,0
CC(=O)N1c2ccc(S(=O)(=O)NCC3CCC(C(=O)N4CCC(C)CC4)CC3)cc2CC1C (stereo not given),0,0,0,0,0
CCOC(=O)CSc1nnc(Cn2nnc3ccccc32)n1-c1ccc(F)cc1,0,0,0,0,0
COc1ccc(NC(=O)CN(C)C(=O)c2cc(CN3C(=O)c4ccccc4C3=O)ccc2OC)cc1,0,0,0,0,0
CCCc1cc2c(cc1NC(=O)c1ccco1)OCO2,0,0,0,0,0
CN1CCN(C(=O)C2CCCN(S(=O)(=O)c3ccc(Cl)cc3)C2)CC1 (stereo not given),0,0,0,0,0
C=CC[n+]1c(-c2ccc(OCC)cc2)csc1NNC(=O)Nc1ccccc1,-6.23,0,0,0,0
NC(N)=N/N=C/c1ccc2cccc(OCc3ccccc3)c2n1,-5.3,0,0,0,0
COc1cc(/C=C2\SC(=S)N(Nc3ncc(C(F)(F)F)cc3Cl)C2=O)ccc1O,0,0,17,0,0
COc1ccccc1-c1coc2cc(O)cc(O)c2c1=O,0,0,0,0,34
Cc1c(C)c2ccc(OCC(=O)N3CCN(C(=O)C4COc5ccccc5O4)CC3)cc2oc1=O (stereo not given),0,0,0,-7.2,0
O=C(CCN1CCc2ccccc2C1)Nc1ccccc1,0,0,0,0,0
CCc1nn(C(C)C(=O)NCCc2ccccc2)c(=O)c2cc3occc3n12 (stereo not given),0,0,0,0,0
O=[N+]([O-])c1cccc(S(=O)(=O)Nc2ccc(-c3ccc(N4CCOCC4)nn3)cc2)c1,0,0,7.8,0,0
CCn1c(=O)c(=O)[nH]c2cc(C(=O)N(C)Cc3ccc(OC)c(F)c3)ccc21,0,0,0,0,0
Cc1sc(NC(=O)C2CCCCC2C(=O)O)c(C(N)=O)c1-c1ccc(C(C)C)cc1 (stereo not given),0,0,0,0,54
Cc1cc(C)c2c(=O)cc(C(F)(F)F)oc2n1,0,0,0,0,0
SMILES,MrgX1 antagonist,RGS4 inh,MrgX1 allo act,RGS4 act,MrgX1 ag
Cc1c(C)c2ccc(OCC(=O)Nc3ccccn3)cc2oc1=O,0,0,0,0,0
COc1cc(OC)c(C(=O)Nc2ccc(C(=O)c3ccccc3)cc2)cc1OC,0,0,0,-7.21,0
O=C1N[C@@H](Cc2ccccc2)C(=O)N2[C@@H]1C[C@@]1(Br)c3ccccc3N(S(=O)(=O)c3ccccc3)[C@@H]21,0,0,0,0,0
COC(=O)c1ccc(NC(=O)c2cccc(C)c2[N+](=O)[O-])cc1,-6.3,0,0,0,0
CC(C)CC(=O)NC(NC(=S)Nc1sc2c(c1C#N)CCCC2)C(Cl)(Cl)Cl (stereo not given),-4.5,0,0,0,0
COc1ccc(/C=C2\N=C3CCCCCN3C2=O)cc1OC,-4.7,0,0,0,0
O=C(NC1CCCC1)C(c1ccccc1F)N(C(=O)c1ccco1)C1CCCC1 (stereo not given),0,0,0,-7.1,0
CC(OC(=O)Cc1ccccc1[N+](=O)[O-])C(=O)NC(=O)NC1CCCCC1 (stereo not given),0,0,0,0,0
CCOC(=O)c1sc(=NC(=O)CCSc2ccccc2)n(C)c1C,0,0,0,0,0
COc1cc(/C=C2\C(=N)N3N=C(S(=O)(=O)CC(C)C)SC3=NC2=O)ccc1OC(=O)c1ccco1,0,0,0,0,0
Cc1ccc(C(=O)N2CC(C)OC(C)C2)cc1[N+](=O)[O-] (stereo not given),-5,0,0,0,0
CCCCC1S/C(=N/N=C/c2ccc(OC)cc2)N(Cc2ccc(OC)cc2)C1=O (stereo not given),-5.31,0,0,0,0
CCN1CCCC1CNC(=O)c1ccc(Sc2ccccc2Cl)c([N+](=O)[O-])c1 (stereo not given),0,0,0,-7.14,0
O=C(N/N=C/c1ccc(-c2ccc(Cl)c(C(=O)O)c2)o1)c1cc2c(ccc3ccccc32)o1,-9.8,0,0,0,0
CN=c1scc(-c2cccs2)n1/N=C/c1ccc(O)c(O)c1O,0,0,14,0,0
CN1CCN(c2ccc(C(F)(F)F)cc2NC(=O)c2ccco2)CC1,0,0,0,0,0
CC(=O)Nc1ccc(S(=O)(=O)N2CCN(Cc3cccc([N+](=O)[O-])c3)CC2)cc1,0,0,0,0,0
CCn1nc(CC(=O)Nc2ccc(-n3cnnn3)c(OC)c2)c2ccccc2c1=O,-5.23,0,0,0,0
O=C1/C(=C/c2ccc(Br)cc2)Oc2cc(O)ccc21,-9.7,0,0,0,0
Cc1cc(NC(=O)c2cc(-c3ccccc3Cl)nc3ccccc23)no1,0,0,0,0,0
O=C1c2ccccc2NC(c2cccc(Cl)c2)N1N=C1CCCCCC1 (stereo not given),0,0,8.6,0,0
CCn1nc(C)c(/C=N/NC(=O)c2ccc3c(c2)c(C)c(C)n3Cc2ccccc2)c1C,0,0,0,-8.3,0
CSc1nc(-c2ccco2)cc(C(F)(F)F)c1C#N,0,0,0,0,0
COc1ccccc1N1CCN(c2nc3ccccn3c(=O)c2C=O)CC1,0,0,0,0,0
Cc1ccccc1C(=O)N(Cc1nc2ccccc2c(=O)[nH]1)C1CCCC1,0,0,0,0,0
O=C(NCCCN1CCCCCC1)c1ccc2c(Cl)c3c(nc2c1)CCCC3,0,0,0,0,0
Cc1ccc(NC(=O)COC(=O)/C=C/c2c(C)nn(-c3ccc(F)cc3)c2Cl)cc1F,-5.4,0,0,0,0
CC(C)Oc1ccc(-c2nn(-c3ccccc3)cc2/C=c2\sc3ncnn3c2=O)cc1,0,-,0,-,47
